GPR7 antagonist = human neuropeptides B/W receptor 1 antagonism | 1.1% of 290,000 active | inhibition, % at 4.4 µM | P48145 | GPR7-expressing cells, fluorescence antagonist assay; in the data active = inhibition above about 16%, passing the limit was not always enough;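 note: cells stimulated with the agonist NPW; 0% = agonist with vehicle and 100% = vehicle without agonist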
Target sequence (P48145 whole entry, looked up): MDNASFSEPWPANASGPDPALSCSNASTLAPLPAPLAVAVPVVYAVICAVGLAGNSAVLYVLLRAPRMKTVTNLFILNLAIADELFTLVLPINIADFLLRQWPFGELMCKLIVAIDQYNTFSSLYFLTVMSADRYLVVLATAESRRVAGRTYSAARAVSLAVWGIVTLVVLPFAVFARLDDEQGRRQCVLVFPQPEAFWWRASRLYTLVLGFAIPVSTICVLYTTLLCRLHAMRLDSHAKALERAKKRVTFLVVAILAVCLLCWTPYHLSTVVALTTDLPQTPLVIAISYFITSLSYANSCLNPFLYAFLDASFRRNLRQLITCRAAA
HSF-1 act = increases HSF-1 driven luciferase reporter signal. activation, % at 9 µM. 1.7% of 300,000 active. NIH3T3-HGL HSF-1 luciferase reporter, MG132, 8 h; 100% = twice DMSO control signal. AID 504408;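 active = mean replicate activation of at least 50% with a set share of replicates each reaching 50%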;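 note: 0% = median of the neutral control wells and 100% = twice that signal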
T cruzi repl = T. cruzi replication inhibition | inhibition, % (test concentration not listed) | T. cruzi beta-gal in NIH3T3, luminescence, 90 h | 1.4% of 300,000 active | AID 1885;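 active = mean inhibition across valid replicates above about 55%, limit read from the data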;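 note: signal also drops with host cell toxicity which is not excluded here; 0% = plate median of DMSO wells and 100% = zero luminescence signal; higher percent means less beta-gal luminescence so fewer parasites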
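Read-out: Parasite load inhibition, % | Test system: Mouse NIH/3T3 fibroblasts infected with β-gal-expressing T. cruzi Tulahuen C4 | Amount: 5,000 cells/well | Medium: DMEM, 2% fetal bovine serum | Signal: GalScreen β-gal luminescence, detergent lysis, 60 min | Timing: 3 h attach, ≥90 h co-culture | Also added: Tulahuen C4 trypomastigotes, 5000/well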
HSF1 inhib = HSF1 inhibition. NIH3T3-HGL HSE-luciferase, MG132-induced, luminescence 8 h; hits give low values. activity change, negative = inhibition, % at 7.5 µM (by protocol). 0.77% of 300,000 active;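 active = more than half of replicate wells show activity change below -50%, luminescence cut by over half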;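 note: luciferase reports HSF-1 transcriptional activity via heat shock element; 0% = median of DMSO wells and -100% = zero luminescence signal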
697 NFkB inh = lowers PMA/ionomycin-induced NF-kB signal in 697 B cells | 697 B-cell NF-kB luciferase reporter, 16 h | 0.33% of 330,000 active | inhibition, % at 4 µM; in the data active = inhibition above about 35%
Jurkat NFkB inh = inhibitors of the PMA/ionomycin-induced NF-kB reporter in Jurkat cells; PMA/ionomycin-induced NF-kB luciferase reporter, luminescence; 0.53% of 330,000 active; inhibition, % at 4 µM; in the data active = inhibition above about 50%
GPR7 antag cf = human GPR7 antagonism, confirmation assay; shares compounds with GPR7 antagonist; inhibition, % at 4.4 µM; AID 1952; GPR7-expressing cells, calcium fluorescence antagonist mode; 52% of 2,400 active; in the data active = inhibition above about 24%;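 note: stimulated with the GPR7 agonist NPW; 0% = agonist plus vehicle and 100% = vehicle alone without agonist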
MCHR1 antagonist = MCHR1 (human) antagonism in GPR7 counter-screen; MCHR1-expressing cells, fluorescence antagonist assay; 62% of 2,400 active; inhibition, % at 4.4 µM; shares compounds with GPR7 antagonist; in the data active = inhibition above about 22%;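 note: 0% = vehicle with agonist and 100% = vehicle without agonist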
* marks the source's active call; other numbers are inactive results. Shown are actives, neighbours in structure and some others; about 4.8% of the full set was active somewhere.

For CC(C)(C)Cc1nnc(NC(=O)CSc2ccccc2)s1 the results were GPR7 antagonist -13, HSF-1 act 26, T cruzi repl -2, HSF1 inhib 23, 697 NFkB inh -27 and Jurkat NFkB inh -14.
Screening CCOc1ccc(-c2nnc(N)s2)cc1 returned GPR7 antagonist 29*, HSF-1 act 10, T cruzi repl -8, HSF1 inhib 10, 697 NFkB inh -48, Jurkat NFkB inh -43, GPR7 antag cf -4 and MCHR1 antagonist -4.
`Cc1ccc(Nc2nc(-c3sc(C)nc3C)cs2)cc1` gave GPR7 antagonist 19, HSF-1 act 26, T cruzi repl 6, HSF1 inhib 8, 697 NFkB inh -85 and Jurkat NFkB inh 28.
CCOC(=O)c1ccccc1N/C=C/C(=O)c1cccs1 was read as GPR7 antagonist -7, HSF-1 act 37, T cruzi repl -5, HSF1 inhib 6, 697 NFkB inh -1 and Jurkat NFkB inh -7.
COc1cc(/C=C/c2nc(-c3ccccc3O)n[nH]2)cc(OC)c1OC was read as GPR7 antagonist 22*, HSF-1 act -5, T cruzi repl -1, HSF1 inhib -3, 697 NFkB inh -1, Jurkat NFkB inh -23, GPR7 antag cf 33* and MCHR1 antagonist 57*.
Screening Nc1nonc1-c1nc2ccccc2n1CC(=O)Nc1ccccc1 returned GPR7 antagonist 5, HSF-1 act -2, T cruzi repl -4, HSF1 inhib -6, 697 NFkB inh -4 and Jurkat NFkB inh 31.
C=CCNc1nc2c(c(=O)[nH]c(=O)n2C)n1CC(O)COc1ccc2ccccc2c1 (stereo not drawn) was read as GPR7 antagonist -7, HSF-1 act 10, T cruzi repl 3, HSF1 inhib -3, 697 NFkB inh -25 and Jurkat NFkB inh 5.
For CCN(Cc1ccccc1)S(=O)(=O)c1ccc(C(=O)N(CCCN(C)C)c2nc3cc(C)cc(C)c3s2)cc1 the results were HSF-1 act 13, T cruzi repl 45, HSF1 inhib 7, 697 NFkB inh 3 and Jurkat NFkB inh -3.
Screening CSc1nnc(N2C(=O)C(O)=C(C(=O)c3ccco3)C2c2ccccc2F)s1 (stereo not drawn) returned GPR7 antagonist 23*, HSF-1 act 19, T cruzi repl -13, HSF1 inhib -3, 697 NFkB inh -102, Jurkat NFkB inh -23, GPR7 antag cf 3 and MCHR1 antagonist 10.
Screening CC(C)NC(=O)c1cc(-c2ccc3c(c2)OCO3)on1 returned GPR7 antagonist 44*, HSF-1 act 23, T cruzi repl -12, HSF1 inhib 10, 697 NFkB inh -125, Jurkat NFkB inh -107, GPR7 antag cf 0 and MCHR1 antagonist 12.
For O=C(/C=C/Nc1cccc([N+](=O)[O-])c1)c1ccco1 the results were GPR7 antagonist 3, HSF-1 act 14, T cruzi repl 3, HSF1 inhib 13, 697 NFkB inh -75 and Jurkat NFkB inh -65.
O=C(COc1ccc(Br)cc1CNC1CCCCC1)NCCc1ccccc1 was read as GPR7 antagonist 21*, HSF-1 act -1, T cruzi repl 23, HSF1 inhib 0, 697 NFkB inh 8, Jurkat NFkB inh 5, GPR7 antag cf 48* and MCHR1 antagonist 31*.
Screening CCCCNc1c(-c2ccc(SC3CCCCC3)c(OC)c2)nc2ccc(Cl)cn12 returned HSF-1 act 5, T cruzi repl 70*, HSF1 inhib 8, 697 NFkB inh 15 and Jurkat NFkB inh -3.
For CCN(CC)CCNC(=O)CCc1c(C)nc2c(c(C)nn2-c2ccc(C)cc2)c1C the results were HSF-1 act 1, T cruzi repl 4, HSF1 inhib -3, 697 NFkB inh -17, Jurkat NFkB inh 15 and MCHR1 antagonist 18.
COc1ccccc1CCC(=O)OCC(=O)Nc1cccc(S(=O)(=O)N2CCCCC2)c1 was read as HSF-1 act 23, T cruzi repl -8, HSF1 inhib 8, 697 NFkB inh 8 and Jurkat NFkB inh 1.
`CCCSC(=O)N(CC)CC(=O)Nc1c(CC)cccc1CC` gave GPR7 antagonist 26*, HSF-1 act 5, T cruzi repl 5, HSF1 inhib -15, 697 NFkB inh 8, Jurkat NFkB inh 5, GPR7 antag cf 26* and MCHR1 antagonist 22*.
C=C(Cl)COc1ccc2c(CCCC)cc(=O)oc2c1 was read as GPR7 antagonist 5, HSF-1 act -1, T cruzi repl 20, HSF1 inhib 9, 697 NFkB inh -9 and Jurkat NFkB inh -15.
Screening CCC1CCc2sc(C(=O)N3CCCN(C)CC3)cc2C1 (stereo not drawn) returned GPR7 antagonist 2, HSF-1 act -25, T cruzi repl 39, HSF1 inhib 2, 697 NFkB inh -106 and Jurkat NFkB inh -33.
Cn1c(NCc2cccc(Br)c2)nc2ccccc21 was read as GPR7 antagonist 1, HSF-1 act -12, T cruzi repl -26, HSF1 inhib -8, 697 NFkB inh -9 and Jurkat NFkB inh -19.
`CCN(CC)CC(O)Cn1c(C)c(-c2ccccc2)c2cc([N+](=O)[O-])ccc21` (stereo not drawn) gave GPR7 antagonist 41*, HSF-1 act -11, T cruzi repl 31, HSF1 inhib -11, 697 NFkB inh 2, Jurkat NFkB inh 13, GPR7 antag cf 45* and MCHR1 antagonist 48*.
Screening O=C(COc1ccc(Br)cc1)Nc1ccc(NC(=O)c2ccccc2)cc1 returned GPR7 antagonist 3, HSF-1 act 19, T cruzi repl 0, HSF1 inhib -3, 697 NFkB inh -10 and Jurkat NFkB inh -17.
CCOC(=O)C1CCN(C(c2cc(OC)c(OC)c(OC)c2)c2sc3nc(C)nn3c2O)CC1 (stereo not drawn) was read as GPR7 antagonist 3, HSF-1 act -15, T cruzi repl 2, HSF1 inhib 0, 697 NFkB inh 8 and Jurkat NFkB inh 7.
Screening Cc1cccc(N2CCN(CC(=O)Nc3nccs3)CC2)c1C returned GPR7 antagonist 36*, HSF-1 act 1, T cruzi repl -1, HSF1 inhib -6, 697 NFkB inh -28, Jurkat NFkB inh 0, GPR7 antag cf 34* and MCHR1 antagonist 36*.
Cc1ccc(C(=O)c2oc3ccc(Cl)cc3c2NC(=O)CN2CCN(C)CC2)cc1 was read as GPR7 antagonist 24*, HSF-1 act -11, T cruzi repl 30, HSF1 inhib 2, 697 NFkB inh 5, Jurkat NFkB inh 4, GPR7 antag cf 29* and MCHR1 antagonist 42*.

Screens from PubChem BioAssay.
